Measured values as given in ChEMBL document CHEMBL1773050, “Identification of inhibitors that block vaccinia virus infection by targeting the DNA synthesis processivity factor D4” (J Med Chem, 2011).
Values after ≈ are worked out from the molar mass of the structure shown.

Molecular target: Uracil-DNA glycosylase (Vaccinia virus (strain Western Reserve) (VACV) (Vaccinia virus (strainWR)), UniProt P04303)
Assay: Inhibition of Vaccinia virus WR strain processivity factor D4 interaction with A20 protein assessed as inhibition of E9 DNA polymerase-mediated DIG-dUTP incorporation into DNA strand by rapid plate assay
Parameters: species or system Orthopoxvirus vaccinia
Conditions: not given
How it was run: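 Annealed biotinylated primer/100-bp template was coated on streptavidin plates. Compounds were 2-fold serial dilutions in DMSO. After 37 °C for 30 min, DIG-ELISA was read at 405 nm and normalised to DMSO and EDTA controls. Triplicates were used across at least three experiments.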

Compound	IC50
Oc1ccc(Cl)cc1Sc1cc(Cl)ccc1O [FENTICLOR]	38.5 µM
O=S(=O)(c1ccc(C2=CSC(Nc3ccc(F)cc3)N2CCCCCCO)cc1)N1CCCC1 (configuration not stated)	> 200 µM
COc1ccc(OCCn2c(NC(=O)c3ccc(OC)cc3)nc3ccccc32)cc1	169 µM
COc1ccc(C)cc1N(CC(=O)N1CCC(C)CC1)S(=O)(=O)c1ccc(C)cc1	175 µM
CCOc1ccccc1C(=O)Nc1ccc2nc3c(c(Nc4ccc(OC)c(OC)c4)c2c1)CCCC3	106 µM
Fc1ccc(Nc2c(-c3ccccn3)nc3ccc(Cl)cn23)cc1	> 200 µM
COc1ccc(NCc2nc3ccccc3n2CCOc2ccc(C)cc2)cc1	> 200 µM
O=C1c2ccccc2-c2onc3c2C1C(NC1CCCCC1)C=C3NCCO (configuration not stated)	34.1 µM
Cc1ccnc(NC(c2ccccc2F)c2ccc3cccnc3c2O)c1 (configuration not stated)	157 µM
COc1ccc(Nc2nc(Nc3ccc(OC)cc3OC)nc(N3CCOCC3)n2)c(OC)c1	> 200 µM
COc1cc(-c2nc3ccc(Cl)cn3c2Nc2ccc3c(c2)OCCO3)ccc1O	> 200 µM
Cc1ccc2oc(-c3ccc(Cl)cc3)c(O)c(=O)c2c1	195 µM
CCOc1ccc2c(c1)C1CC=CC1[C@H](c1ccccc1Cl)N2 (some centres not stated)	221 µM
COc1cc(-c2nc(-c3ccccc3)c(-c3ccc(Br)cc3)[nH]2)cc(OC)c1O	91.2 µM

Tested on: not listed separately
Assay: (§1) Cytotoxicity against african green monkey BSC1 cells infected with Vaccinia virus assessed as lactate dehydrogenase release after 20 hrs by microplate reader
Type: cell-based, BSC-1
Conditions: chlorocebus aethiops, BSC-1 cells infected with Vaccinia virus
How it was run: (§2)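 BSC-1 cells, seeded at 1 × 10^4 cells/well for 24 h, then received inhibitors at 2-fold serial dilutions in fresh medium with 1% DMSO for 20 h. LDH release into the medium was read at 492 nm after 30 min with reaction mixture in the dark. 2% Triton X-100 gave maximal release and 1% DMSO served as baseline. Triplicates were used, with three independent repeats, giving CC50.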

Compound	CC50 at 20 h
O=C1c2ccccc2-c2onc3c2C1C(NC1CCCCC1)C=C3NCCO (configuration not stated)	127 µM

Tested on: BSC-1
Assay: as §1
Type: cell-based
Conditions: chlorocebus aethiops, bsc-1, 20 h
How it was run: as §2

Compound	CC50
O=S(=O)(c1ccc(C2=CSC(Nc3ccc(F)cc3)N2CCCCCCO)cc1)N1CCCC1 (configuration not stated)	> 200 µM
COc1ccc(OCCn2c(NC(=O)c3ccc(OC)cc3)nc3ccccc32)cc1	23.2 µM
COc1ccc(C)cc1N(CC(=O)N1CCC(C)CC1)S(=O)(=O)c1ccc(C)cc1	> 200 µM
CCOc1ccccc1C(=O)Nc1ccc2nc3c(c(Nc4ccc(OC)c(OC)c4)c2c1)CCCC3	73.7 µM
Fc1ccc(Nc2c(-c3ccccn3)nc3ccc(Cl)cn23)cc1	> 200 µM
COc1ccc(NCc2nc3ccccc3n2CCOc2ccc(C)cc2)cc1	121 µM
Cc1ccnc(NC(c2ccccc2F)c2ccc3cccnc3c2O)c1 (configuration not stated)	> 200 µM
COc1ccc(Nc2nc(Nc3ccc(OC)cc3OC)nc(N3CCOCC3)n2)c(OC)c1	170 µM
COc1cc(-c2nc3ccc(Cl)cn3c2Nc2ccc3c(c2)OCCO3)ccc1O	> 200 µM
Cc1ccc2oc(-c3ccc(Cl)cc3)c(O)c(=O)c2c1	> 200 µM
CCOc1ccc2c(c1)C1CC=CC1[C@H](c1ccccc1Cl)N2 (some centres not stated)	> 200 µM
COc1cc(-c2nc(-c3ccccc3)c(-c3ccc(Br)cc3)[nH]2)cc(OC)c1O	57.2 µM

Molecular target: Uracil-DNA glycosylase (Vaccinia virus (strain Western Reserve) (VACV) (Vaccinia virus (strainWR))) (UniProt P04303)
Assay: Binding affinity at Vaccinia virus WR strain D4 assessed as change in unfolding transition temperature at 50 uM by thermofluor method
Conditions: not given
How it was run: (§3)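 Native D4 at 4 μM, His-tag removed and dialysed into buffer, was tested with or without 50 μM compound (final, 1% DMSO). Buffer was 25 mM Tris pH 7.2, 0.15 M NaCl, 5 mM ZnCl2, with Sypro Orange. Fluorescence was read from 25 to 80 °C at 1 °C/min. Tm is the unfolding midpoint, and ΔTm is Tm minus the DMSO mock. At least three independent experiments were run.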

Compound	ΔTm
O=S(=O)(c1ccc(C2=CSC(Nc3ccc(F)cc3)N2CCCCCCO)cc1)N1CCCC1 (configuration not stated)	-3.3 °C
COc1ccc(OCCn2c(NC(=O)c3ccc(OC)cc3)nc3ccccc32)cc1	-4.1 °C
COc1ccc(C)cc1N(CC(=O)N1CCC(C)CC1)S(=O)(=O)c1ccc(C)cc1	-4.8 °C
CCOc1ccccc1C(=O)Nc1ccc2nc3c(c(Nc4ccc(OC)c(OC)c4)c2c1)CCCC3	-2.1 °C
Fc1ccc(Nc2c(-c3ccccn3)nc3ccc(Cl)cn23)cc1	-3.7 °C
COc1ccc(NCc2nc3ccccc3n2CCOc2ccc(C)cc2)cc1	-3.2 °C
Cc1ccnc(NC(c2ccccc2F)c2ccc3cccnc3c2O)c1 (configuration not stated)	-2 °C
COc1ccc(Nc2nc(Nc3ccc(OC)cc3OC)nc(N3CCOCC3)n2)c(OC)c1	-3.4 °C
COc1cc(-c2nc3ccc(Cl)cn3c2Nc2ccc3c(c2)OCCO3)ccc1O	-1.5 °C
Cc1ccc2oc(-c3ccc(Cl)cc3)c(O)c(=O)c2c1	-2 °C
CCOc1ccc2c(c1)C1CC=CC1[C@H](c1ccccc1Cl)N2 (some centres not stated)	-5 °C
COc1cc(-c2nc(-c3ccccc3)c(-c3ccc(Br)cc3)[nH]2)cc(OC)c1O	4.6 °C

Tested on: not listed separately
Assay: Solubility of the compound in phosphate buffer by chemiluminescence of total nitrogen contents
Type: physicochemical
Conditions: buffer

Compound	solubility
COc1cc(-c2nc(-c3ccccc3)c(-c3ccc(Br)cc3)[nH]2)cc(OC)c1O	1.4 µg/mL (≈ 3.1 µM)

Same assay, conditions: phosphate buffer; read-out: solubility

Compound	solubility
O=C1c2ccccc2-c2onc3c2C1C(NC1CCCCC1)C=C3NCCO (configuration not stated)	1.4 µg/mL (≈ 3.69 µM)

Tested on: Vaccinia virus
Assay: Antiviral activity against Vaccinia virus infected in BSC-1 cells by plaque reduction assay
Type: functional, organism-based
Conditions: Orthopoxvirus vaccinia

Compound	EC50
Oc1ccc(Cl)cc1Sc1cc(Cl)ccc1O [FENTICLOR]	18.7 µM
O=S(=O)(c1ccc(C2=CSC(Nc3ccc(F)cc3)N2CCCCCCO)cc1)N1CCCC1 (configuration not stated)	3.2 µM
COc1ccc(OCCn2c(NC(=O)c3ccc(OC)cc3)nc3ccccc32)cc1	47.9 µM
CCOc1ccccc1C(=O)Nc1ccc2nc3c(c(Nc4ccc(OC)c(OC)c4)c2c1)CCCC3	> 200 µM
Fc1ccc(Nc2c(-c3ccccn3)nc3ccc(Cl)cn23)cc1	3.8 µM
COc1ccc(NCc2nc3ccccc3n2CCOc2ccc(C)cc2)cc1	5.5 µM
Cc1ccnc(NC(c2ccccc2F)c2ccc3cccnc3c2O)c1 (configuration not stated)	2.9 µM
COc1cc(-c2nc3ccc(Cl)cn3c2Nc2ccc3c(c2)OCCO3)ccc1O	10.8 µM
CCOc1ccc2c(c1)C1CC=CC1[C@H](c1ccccc1Cl)N2 (some centres not stated)	22.4 µM
COc1cc(-c2nc(-c3ccccc3)c(-c3ccc(Br)cc3)[nH]2)cc(OC)c1O	16.7 µM

Tested on: not listed separately
Assay: Selectivity index, CC50 for African green monkey BSC-1 cells to EC50 for Vaccinia virus
Type: toxicity, cell-based
Conditions: read-out: Ratio CC50/EC50

Compound	selectivity ratio
O=S(=O)(c1ccc(C2=CSC(Nc3ccc(F)cc3)N2CCCCCCO)cc1)N1CCCC1 (configuration not stated)	63
COc1ccc(OCCn2c(NC(=O)c3ccc(OC)cc3)nc3ccccc32)cc1	0.5
CCOc1ccccc1C(=O)Nc1ccc2nc3c(c(Nc4ccc(OC)c(OC)c4)c2c1)CCCC3	11
Fc1ccc(Nc2c(-c3ccccn3)nc3ccc(Cl)cn23)cc1	53
COc1ccc(NCc2nc3ccccc3n2CCOc2ccc(C)cc2)cc1	22
Cc1ccnc(NC(c2ccccc2F)c2ccc3cccnc3c2O)c1 (configuration not stated)	69
COc1cc(-c2nc3ccc(Cl)cn3c2Nc2ccc3c(c2)OCCO3)ccc1O	18
CCOc1ccc2c(c1)C1CC=CC1[C@H](c1ccccc1Cl)N2 (some centres not stated)	9
COc1cc(-c2nc(-c3ccccc3)c(-c3ccc(Br)cc3)[nH]2)cc(OC)c1O	3

Molecular target: Uracil-DNA glycosylase (Vaccinia virus (strain Western Reserve) (VACV) (Vaccinia virus (strainWR))) (UniProt P04303)
Assay: Binding affinity at Vaccinia virus WR strain D4 assessed as melting temperature at 50 uM by thermofluor method
Conditions: not given
How it was run: as §3

Compound	Tm
O=S(=O)(c1ccc(C2=CSC(Nc3ccc(F)cc3)N2CCCCCCO)cc1)N1CCCC1 (configuration not stated)	35.1 °C
COc1ccc(OCCn2c(NC(=O)c3ccc(OC)cc3)nc3ccccc32)cc1	34.3 °C
COc1ccc(C)cc1N(CC(=O)N1CCC(C)CC1)S(=O)(=O)c1ccc(C)cc1	33.6 °C
CCOc1ccccc1C(=O)Nc1ccc2nc3c(c(Nc4ccc(OC)c(OC)c4)c2c1)CCCC3	36.3 °C
Fc1ccc(Nc2c(-c3ccccn3)nc3ccc(Cl)cn23)cc1	34.7 °C
COc1ccc(NCc2nc3ccccc3n2CCOc2ccc(C)cc2)cc1	35.2 °C
Cc1ccnc(NC(c2ccccc2F)c2ccc3cccnc3c2O)c1 (configuration not stated)	36.4 °C
COc1ccc(Nc2nc(Nc3ccc(OC)cc3OC)nc(N3CCOCC3)n2)c(OC)c1	35 °C
COc1cc(-c2nc3ccc(Cl)cn3c2Nc2ccc3c(c2)OCCO3)ccc1O	36.9 °C
Cc1ccc2oc(-c3ccc(Cl)cc3)c(O)c(=O)c2c1	36.4 °C
CCOc1ccc2c(c1)C1CC=CC1[C@H](c1ccccc1Cl)N2 (some centres not stated)	35.2 °C
COc1cc(-c2nc(-c3ccccc3)c(-c3ccc(Br)cc3)[nH]2)cc(OC)c1O	43 °C
